An excerpt weighted towards active compounds, which were near 1.8% of everything screened.
CHRM4 agonist – CHRM4 agonism in calcium assay; hit rate 0.14% among 360,000; CHO-K1 hM4/Gqi5, Fluo-8 calcium fluorescence; vehicle 0%, full acetylcholine response 100%; activation, % at 3 µM;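 active = activation above the run mean over all test wells plus 3 SD, cut at about 32% in these data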;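 note: peak over basal fluorescence ratio per well then scaled between controls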
CHRM5 agonist – CHRM5 agonism in calcium assay. CHO-K1 hM5 cells, Fluo-8 calcium fluorescence; 0% DMSO wells, 100% maximal acetylcholine response. activation, % at 3 µM. hit rate 0.19% among 360,000;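 active = activation above the run's mean over test compounds plus 3 SD, cut at about 23% in these data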;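 note: signal is peak over basal fluorescence ratio across the kinetic read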
Target sequence (P08912 whole entry, looked up): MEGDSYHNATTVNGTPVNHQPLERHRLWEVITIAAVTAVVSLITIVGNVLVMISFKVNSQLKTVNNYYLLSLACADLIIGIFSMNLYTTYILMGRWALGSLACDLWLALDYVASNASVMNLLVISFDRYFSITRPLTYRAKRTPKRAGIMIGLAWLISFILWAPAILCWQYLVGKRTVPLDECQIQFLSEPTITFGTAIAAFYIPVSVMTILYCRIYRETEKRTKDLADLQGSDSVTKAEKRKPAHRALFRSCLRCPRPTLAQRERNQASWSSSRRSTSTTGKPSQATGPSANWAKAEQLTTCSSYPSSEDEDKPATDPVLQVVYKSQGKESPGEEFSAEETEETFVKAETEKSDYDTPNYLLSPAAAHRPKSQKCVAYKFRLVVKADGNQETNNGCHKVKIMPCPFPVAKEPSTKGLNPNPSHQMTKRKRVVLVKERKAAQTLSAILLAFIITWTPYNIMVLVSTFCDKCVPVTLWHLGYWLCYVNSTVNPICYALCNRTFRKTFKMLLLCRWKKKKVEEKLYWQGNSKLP
CHRM4 antagonist – blocks acetylcholine activation of human M4 receptor; hit rate 0.73% among 360,000; CHO-hM4 cells, ACh EC80, Fluo-8 calcium fluorescence; AID 624125; inhibition, % at 3 µM;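 active = inhibition above its plate's cutoff, the mean inhibition of sample wells plus 3 SD, cut at about 27% in these data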
M5 antag – CHRM5 antagonism in calcium assay; AID 624040; hit rate 0.59% among 360,000; inhibition, % at 3 µM; CHO-hM5 cells, Fluo-8 calcium fluorescence, ACh EC80;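 active = inhibition above a per-plate cutoff, the mean of that plate's test compounds plus 3 SD, cut at about 27% in these data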
CHRM4 PAM – CHRM4 positive allosteric modulation. CHO-K1 hM4/Gqi5, Fluo-8 calcium fluorescence, ACh EC20; 0% = ACh EC20, 100% = maximal ACh. activation, % at 3 µM. hit rate 0.4% among 360,000;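 active = activation above its plate's cutoff, the mean activation of sample wells plus 3 SD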
M5 PAM – potentiates acetylcholine response at human M5 receptor; activation, % at 3 µM; CHO-K1 hM5, Fluo-8 calcium, ACh EC20 PAM; 0% = ACh EC20, 100% = ACh EC100; hit rate 0.3% among 360,000; AID 624038;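 active = activation above the run cutoff, the mean activation of all test compounds plus 3 SD, cut at about 18% in these data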
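system = human M5 receptor in CHO-K1 cells | reagent = EC20 acetylcholine as agonist stimulus | compound dosing = single-point, 3 µM nominal | incubation = Fluo-8 loading 80 min at 37 °C plus 30 min room temperature | detection = Fluo-8 calcium dye fluorescence, kinetic read | benchmarks = low control EC20 acetylcholine (0%), high control EC100 acetylcholine (100%)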
Of the large screens only hits and unclear results are named; the others gave an inactive call.

COc1ccc(NC(=O)C(Cl)=C(Cl)Cl)cn1	none
Cn1cc([C@@H]2C[C@H]3CN(Cc4cccc(Cl)c4)C(=O)[C@]34CCCN24)c2ccccc21	CHRM4 antagonist 30
O=C(Nc1cccc(C(F)(F)F)c1)C1CCN(S(=O)(=O)c2ccc(N3CCCC3=O)cc2)CC1	M5 antag 37
O=C(NCC(c1ccco1)N1CCCCC1)c1ccc(S(=O)(=O)Nc2ccccc2)cc1 (stereo not given)	none
CC(C)C[C@H]1CNC(=O)C(=O)N1CC1CCN(CCc2ccc(-c3ccccc3)cc2)CC1	none
CC(NC(=O)c1ccco1)C(=O)OCc1cccc(C(F)(F)F)c1 (stereo not given)	none
CCc1ccc2[nH]c(C(=O)Nc3ccc(C)c(F)c3)cc2c1	none
CC1CCN(S(=O)(=O)c2ccc(NC(=O)c3ccccc3F)cc2)CC1	none
CC(=O)N1CCN(C(=O)c2cccc(S(=O)(=O)N3c4ccccc4CC3C)c2)CC1 (stereo not given)	CHRM4 PAM 15.8
Cc1cc(/C=N/NC(=O)c2ccsc2)c(C)n1-c1cnccn1	M5 PAM 28.2
Cc1ccc(S(=O)(=O)N2CCCC2c2nc3ccccc3s2)cc1 (stereo not given)	M5 PAM 18
CCCN(CCC)Cc1c(C(=O)N/N=C/CCc2ccccc2)nnn1-c1nonc1N	none
COc1cc(/C=C2\SC(=S)N(NC(=O)c3ccc(O)cc3)C2=O)ccc1O	CHRM4 agonist 93.8, CHRM5 agonist 60.3, CHRM4 antagonist 26.6
Cc1ccc2nc(SCC(=O)NCC3CCCO3)c(C#N)cc2c1 (stereo not given)	none
Cc1onc(-c2ccccc2)c1C(=O)Nc1nnc(-c2ccncc2)s1	CHRM4 PAM 31
CO/N=C/C(C#N)=C/c1ccc(OC)c(OC)c1	CHRM4 PAM 20
Cc1ccc(CN2CCNC(=O)C2CC(=O)NCC(F)(F)F)o1 (stereo not given)	M5 antag 27
CCn1c(CNC(=O)c2ccccc2Br)nnc1SCC(=O)Nc1nncs1	none
CC(=O)N(C1=C(Cl)C(=O)c2ccccc2C1=O)C1CCCCC1	CHRM4 antagonist 44.5
CC(C)C[C@H]1CNC(=O)C(=O)N1C[C@@H]1CCCN1C[C@H](Cc1ccc(O)cc1)N1C[C@H](Cc2ccccc2)N(CC2CCCCC2)C(=O)C1=O	CHRM4 antagonist 37
Cc1ccc(-n2nnnc2Sc2ccc(S(=O)(=O)NCCN(C)C)cc2[N+](=O)[O-])cc1	CHRM4 antagonist 34
CC1CCC(C(C)C)C(OCC(O)C[N+]2(C)CCCCC2)C1 (stereo not given)	none
FC(F)Oc1ccc(NC(=S)NCc2ccccc2)cc1Cl	M5 antag 33
O=C(CC1C(=O)NCCN1CC1CCCCC1)NCc1cc(F)ccc1F (stereo not given)	M5 antag 27
COC(=O)c1ccc2nc(-c3cccc(Br)c3)c(Cc3ccsc3)n2c1	CHRM4 PAM 21
COc1ccc(C(=O)NCc2c(C)nn(Cc3ccccc3)c2C)cc1S(=O)(=O)N1CCOCC1	none
COc1ccc(NS(=O)(=O)c2cccc(C(=O)NCC(c3ccccc3OC)N3CCCC3)c2)cc1 (stereo not given)	none
CCOc1ccc(C(=O)NCCCn2ccnc2)cc1	M5 PAM 18.1
C=CCNC(=O)c1oc2ccc(S(=O)(=O)N3CCC4(CC3)OCCO4)cc2c1C	none
C=CCN1C(=O)c2ccccc2Sc2ccc(C(=O)NCC(OC)OC)cc21	none
O=C1NN=C2CCCCCCC12 (stereo not given)	CHRM4 antagonist 91
CCc1ccc(S(=O)(=O)NCc2ccc(C(=O)NCCN(Cc3ccccc3)C(C)C)cc2)cc1	M5 antag 29
O=C(O)Cc1cn(Cc2cccc(Cl)c2)c2ccccc12	CHRM4 PAM 25.9
CCCOc1ccc(C(=O)NCCCn2ccnc2)cc1	none
Cc1ccccc1-c1nc(NCCN(C)C)nc2ccsc12	CHRM4 antagonist 55.6, M5 antag 56.2
CCCc1nc2sc3c(c2c(=O)[nH]1)CCCC3	M5 PAM 18
COc1ccc(-c2oc3c(c2C(=O)OCCO)C(OCCO)CCC3)cc1 (stereo not given)	none
CCCCS(=O)(=O)/C=C\C1C2C=CC(C2)C1S(=O)(=O)CCCC (stereo not given)	none
CC(=O)N1c2ccccc2Sc2ccccc21	none
COc1ccccc1N1C(=O)C2C(C(=O)c3ccccc3)=NN(c3ccc(Br)cc3)C2C1=O (stereo not given)	CHRM4 antagonist 37
CCN(CC)S(=O)(=O)c1ccc(Cl)c(C(=O)NCc2ccco2)c1	none
CCOc1ccc2c(c1)c(N=O)c(O)n2C	M5 PAM 20
Cc1cc(Cl)ccc1OCC(=O)NCc1ccncc1	none
CCOc1ccccc1-n1nnnc1SCC(=O)N(C)C1CCS(=O)(=O)C1 (stereo not given)	none
Cc1nc(-c2ccc(C(=O)Nc3cc(S(N)(=O)=O)ccc3C)cc2)cs1	CHRM4 antagonist 30
CCCCNc1c(-c2ccc(-c3cccc(Cl)c3)cc2)nc2ccccn12	none
COc1ccc(CCn2cc(C#N)c(=O)[nH]c2=O)cc1OC	none
CCC(=O)N1Cc2cc(C(=O)Nc3nccs3)nc(-c3cccc(-c4ccccc4OC)c3)c2[C@H]1CCO	CHRM4 antagonist 27
N#CCc1nn(Cc2ccc(F)cc2)c(=O)c2ccccc12	none
CCCOc1ccc(/C=C/C(=O)O)cc1OC	CHRM4 PAM 19
Cc1cccc(C)c1NC(=O)Nc1nnc([C@@H]2C[C@H](O)[C@@H](CO)O2)s1	none
CC(C)c1ccccc1OCCCCCN1CCOCC1	CHRM4 antagonist 32
CCC1=NN2C(=N)/C(=C/c3cc(C)n(Cc4ccccc4)c3C)C(=O)N=C2S1	CHRM4 agonist 53, CHRM5 agonist 24
CCCS(=O)(=O)N1CCC(C(=O)N2CCCC2)CC1	M5 PAM 21
COc1cccc(N2CCN(C(=O)CC(C)(C)CC3=NS(=O)(=O)c4ccccc4N3)CC2)c1	M5 antag 27
Cc1nn(CC(=O)NCc2cccc(F)c2)c(=O)c2cccn12	M5 antag 28.7
COCc1nc2sc3c(c2c(=O)[nH]1)CCCC3	none
OC(CNCC1(N2CCCCC2)CCCCC1)COc1ccc(Cl)cc1Cl (stereo not given)	M5 PAM 25.8
O=C(O)/C=C/c1ccc([N+](=O)[O-])o1	none
O=C(Nc1ccccc1N1CCCC1)c1ccc([N+](=O)[O-])cc1Cl	CHRM4 PAM 24.9

Assay outcomes from PubChem BioAssay.
